Source: PubChem
Compounds with a hit are over-represented: about 2.9% of the library has one in this group of screens.
SENP7 inh = inhibitors of human SENP7 protease; recombinant SENP7, Z-RLRGG-aminoluciferin luminescence, 40 min; inhibition, % at 5 µM; 1.5% of 330,000 active; AID 434973;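 active = inhibition above about 50% at the single test dose, limit read from the data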;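 also: plate controls were DMSO with enzyme for no effect and no enzyme buffer wells for full effect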
SENP6 inh = SENP6 protease inhibition | AID 2599 | Recombinant SENP6 catalytic domain, aminoluciferin luminescence | Q9GZR1 | 1.8% of 330,000 active | inhibition, % at 10 µM;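 active = inhibition above about 50% at the single tested dose, limit read from the data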;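 also: plate controls were DMSO wells with enzyme for no effect and DMSO wells lacking enzyme for full effect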
Target sequence (Q9GZR1 628-1112 limits assumed): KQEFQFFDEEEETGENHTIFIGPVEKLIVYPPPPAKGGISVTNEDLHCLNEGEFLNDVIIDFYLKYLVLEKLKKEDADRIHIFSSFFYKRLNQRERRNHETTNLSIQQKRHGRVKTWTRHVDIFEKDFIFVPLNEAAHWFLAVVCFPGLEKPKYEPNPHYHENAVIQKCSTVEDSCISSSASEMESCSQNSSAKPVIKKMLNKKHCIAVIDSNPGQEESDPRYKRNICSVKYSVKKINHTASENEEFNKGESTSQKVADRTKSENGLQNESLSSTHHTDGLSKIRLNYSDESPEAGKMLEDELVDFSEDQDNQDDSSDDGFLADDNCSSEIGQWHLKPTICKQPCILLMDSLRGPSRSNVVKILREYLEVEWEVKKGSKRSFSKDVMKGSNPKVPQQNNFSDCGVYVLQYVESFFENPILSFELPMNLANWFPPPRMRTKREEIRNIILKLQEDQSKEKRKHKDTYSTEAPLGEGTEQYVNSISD
SENP1 FRET inh = inhibitors of human SENP1 SUMO protease catalytic domain; Q9P0U3; recombinant SENP1 catalytic domain, CyPet-SUMO1-YPet FRET cleavage; inhibition, % at 10 µM; 0.21% of 360,000 active;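 active = inhibition at least 30% at 10 µM, raw YFP signal under a set limit, fluorescence ratio 0.5 to 1.5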;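 also: 0% = enzyme with DMSO and 100% = no enzyme wells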
Target sequence (Q9P0U3 419-644 limits assumed): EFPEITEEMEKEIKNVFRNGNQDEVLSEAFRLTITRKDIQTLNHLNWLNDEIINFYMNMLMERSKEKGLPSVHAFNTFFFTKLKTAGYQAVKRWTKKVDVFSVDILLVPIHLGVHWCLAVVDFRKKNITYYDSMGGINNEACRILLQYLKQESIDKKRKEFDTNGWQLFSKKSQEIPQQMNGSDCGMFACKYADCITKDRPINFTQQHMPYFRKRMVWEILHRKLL
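Material – human SENP1 catalytic domain · Input – SENP1 enzyme, 20 pM final · Compound dosing – single concentration of 10 µM compound, 0.5% DMSO final · Timing – enzyme reaction for 50 min at room temperature, dark · Measured by – FRET fluorescence in CFP and YFP emission channels · Control set – no-enzyme wells low, DMSO-plus-enzyme wells high control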
HSP90 inh = blocks HSP90-mediated luciferase refolding in reticulocyte lysate. Rabbit reticulocyte lysate, luciferase refolding luminescence, 3 h. inhibition, % at 5.6 µM. 0.91% of 290,000 active. AID 1789;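 active = inhibition above the screen-wide mean plus 3 SD, computed separately per campaign, cut at about 16% in these data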;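 also: 0% = DMSO wells and 100% = 60 µM geldanamycin wells; inhibitors lower the luminescence because luciferase stays unfolded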
SENP8 block-1 = SENP8 protease inhibition; AID 2540; Q96LD8; 1.2% of 330,000 active; purified SENP8, Z-RLRGG-aminoluciferin cleavage, luminescence; inhibition, % at 10 µM; in the data active = inhibition above about 50%
SENP8 block-2 = inhibitors of human SENP8 protease | recombinant SENP8, Nedd8 substrate fluorescence | inhibition, % at 20 µM | 0.64% of 360,000 active | AID 602440; in the data active = inhibition mostly above about 40%, no sharp cut-off; inactive = mostly below about 27%
SENP8 conf = confirmation of human SENP8 protease inhibitors; shares compounds with SENP7 inh; Recombinant SENP8, Z-RLRGG-aminoluciferin luminescence, 60 min; inhibition, % at 12.5 µM; 40% of 6,200 active; AID 488912;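 active = mean inhibition across replicates above about 50%, limit read from the data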
SENP6 conf = human SENP6 inhibition, confirmed. recombinant SENP6, Z-RLRGG-aminoluciferin luminescence. inhibition, % at 12.5 µM. shares compounds with SENP7 inh. 58% of 6,200 active
SENP7 confirm = human SENP7 inhibition, confirmed; shares compounds with SENP7 inh; recombinant SENP7, Z-RLRGG-aminoluciferin luminescence, 40 min; inhibition, % at 12.5 µM; 69% of 6,200 active
Casp3 select = inhibits human caspase-3 in SENP selectivity test. shares compounds with SENP7 inh. purified caspase-3, Z-DEVD-aminoluciferin luminescence, 60 min. inhibition, % at 12.5 µM. 60% of 6,200 active;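 active = mean inhibition above about 50%, limit read from the data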;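 also: plate controls were enzyme with DMSO for no effect and wells without caspase-3 for full effect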
SENP luc ctr = luminescence interference (SENP counter-screen). shares compounds with SENP7 inh. Pre-incubated SENP8/Z-RLRGG-aminoluciferin, luciferase luminescence interference. inhibition, % at 12.5 µM. 39% of 6,200 active. AID 488919;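 active = mean inhibition above about 50% when retested at one dose, limit read from the data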;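 also: plate controls were DMSO wells with completed reaction for no effect and substrate without enzyme for full effect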
* = called active by the depositor; i = inactive; . = not tested or not shown.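 The calls were made as follows, unless noted: active = mean inhibition above about 50% in the one-dose retest (limit read from the data); inactive = the rest.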

SMILES | SENP7 inh | SENP6 inh | SENP1 FRET inh | HSP90 inh | SENP8 block-1 | SENP8 block-2 | SENP8 conf | SENP6 conf | SENP7 confirm | Casp3 select | SENP luc ctr
CCOC(=O)c1sc(Nc2ccc(Br)cc2)nc1C | -3 | -29 | 0 | -2 | -5 | -392 | . | . | . | . | .
Cc1ncoc1C(=O)Nc1ccc2c(c1)OCCO2 | 77* | 64* | 0 | 7 | 60* | 3 | 70* | 66* | 89* | 91* | 72*
COc1cccc(NC(=O)c2ccc(CN3CCOCC3)cc2)c1 | 39 | 50* | -2 | 3 | 12 | 8 | 27 | 21 | 57* | 63* | 34
CCN1CCc2nc3sc(C(=O)N4CCc5ccccc5C4)c(N)c3cc2C1 | 3 | 6 | -23 | 3 | 2 | -193 | . | . | . | . | .
CC(C)CCOCC(=O)Nc1cccc(C(=O)O)c1 | 41 | 58* | 0 | 14 | 9 | 7 | 38 | 35 | 73* | 18 | 62*
O=C(Nc1cccc(S(=O)(=O)NC2=NCCCCC2)c1)c1ccc(Cl)cc1 | -7 | -15 | 2 | . | -6 | 7 | . | . | . | . | .
O=C(OC1CC2CC1[C@H]1CCCCN1C2=O)N1CCN(S(=O)(=O)c2ccccc2)CC1 (stereo partly drawn) | . | . | 0 | . | . | 3 | . | . | . | . | .
C/C(=N/NC(=O)c1cc(C2CC2)[nH]n1)c1cccs1 | 66* | 30 | 3 | 11 | 46 | 30 | 64* | 62* | 88* | 89* | 71*
COc1ccccc1C(CNC(=O)c1cccc(S(=O)(=O)N2c3ccccc3CC2C)c1)N(C)C (stereo not drawn) | . | . | -1 | . | . | -5 | . | . | . | . | .
Clc1ccc(-c2csc(-c3ccno3)n2)cc1 | 58* | 44 | 2 | 0 | 20 | -23 | -5 | 10 | 36 | 35 | 9
Cc1ccc(/C(N)=N/OC(=O)c2cccc(F)c2)cc1 | 76* | 61* | 0 | -6 | 29 | 19 | 32 | 49 | 83* | 61* | 48
Clc1ccccc1-c1nnc(-c2cccs2)o1 | 80* | 81* | 4 | 0 | 72* | -140 | 75* | 74* | 92* | 79* | 55*
CC(C)[C@H](NS(=O)(=O)c1ccccc1F)C(=O)OCC(=O)Nc1cccc(S(N)(=O)=O)c1 | 5 | 8 | 2 | . | 8 | -6 | . | . | . | . | .
Cc1ccsc1/C=C1\Oc2cc(OCC(=O)c3ccccc3)ccc2C1=O | 49 | 60* | -50 | 5 | 41 | -186 | -24 | -24 | -7 | 26 | -4
Cc1ccsc1C(=O)N1CCCC(C)(C(=O)O)C1 (stereo not drawn) | . | . | 1 | . | . | 17 | . | . | . | . | .
COc1cc2cc(NC(C)=O)cc(NCc3ccccc3)c2cc1OC | 47 | 75* | -2 | -3 | 70* | -313 | 10 | 31 | 13 | 6 | -7
c1ccc(-c2nnc(-c3ccccn3)nn2)nc1 | 11 | 14 | 2 | . | 79* | 33 | -4 | 54* | 85* | 86* | 66*
COCCn1c(N)c(C(=O)NCc2cccs2)c2nc3ccccc3nc21 | 64* | 84* | -28 | 14 | 87* | -280 | -8 | 3 | -4 | 3 | -4
CC1CCN(CCCNC(=O)c2coc3nc4ccccc4nc23)CC1 | 41 | 86* | -65 | 2 | 64* | -422 | 76* | 70* | 86* | 88* | 74*
O=C(Nc1ccc(Br)cc1)c1cccc(N2C(=O)C3CCCCC3C2=O)c1 (stereo not drawn) | -8 | 5 | -2 | -1 | -6 | 5 | . | . | . | . | .
CCN(CC)c1ccc(S(=O)(=O)N2CCCCC2)cc1NC(=O)CSCc1c(C)noc1C | . | . | 1 | . | . | 0 | . | . | . | . | .
CCOc1ccc(N=Cc2c(O)c3ccccc3oc2=O)cc1 | 93* | 91* | -19 | -2 | 83* | -20 | 42 | 42 | 56* | 38 | 7
CCCc1nc2ccccc2c(=O)n1CCc1ccccc1 | -1 | 12 | 1 | -3 | 5 | 13 | . | . | . | . | .
Cc1ccc(/C=C/c2nnc(-c3ccccc3)o2)cc1 | 6 | 86* | 1 | -1 | 76* | -251 | 15 | 63* | 89* | 80* | 23
N/C(=N\OC(=O)c1ccccc1Cl)c1ccccc1 | 98* | 94* | 2 | 1 | 95* | 12 | 97* | 99* | 103* | 97* | 96*
SMILES | SENP7 inh | SENP6 inh | SENP1 FRET inh | HSP90 inh | SENP8 block-1 | SENP8 block-2 | SENP8 conf | SENP6 conf | SENP7 confirm | Casp3 select | SENP luc ctr
COc1ccccc1NC(=S)NNC(=O)c1ccc(Cl)cc1Cl | 54* | 72* | 3 | -3 | 47 | 3 | 23 | 18 | 5 | 1 | 22
CC1Cc2cc(/C=C3/SC(=S)N(C)C3=O)ccc2O1 (stereo not drawn) | 63* | 74* | -60 | 0 | 61* | 25 | 10 | 20 | 38 | 52* | -5
O=[N+]([O-])c1ccccc1-c1nc(-c2ccc(Br)o2)no1 | 21 | 38 | -1 | 6 | 15 | -5 | . | . | . | . | .
CCCCN(C(=O)NC(=O)Nc1ccccc1OC)S(C)(=O)=O | 56* | -2 | 1 | 0 | 3 | 4 | 9 | 7 | 1 | -1 | -8
N#Cc1cccc(-c2csc(C(O)c3ccco3)n2)c1 (stereo not drawn) | . | . | 0 | . | . | 10 | . | . | . | . | .
O=C(O)C(=O)Nc1nc(-c2ccc3c(c2)OCCO3)cs1 | 24 | 73* | 3 | -5 | 44 | -23 | 67* | 66* | 89* | 88* | 76*
C[C@@H]1CN([C@H](C)CO)C(=O)c2cc(Br)cnc2O[C@@H]1CN(C)C(=O)CC1CC1 | . | . | 3 | . | . | 15 | . | . | . | . | .
COc1ccc2oc(=O)c(C(=O)Nc3cccc(C(C)=O)c3)cc2c1 | -8 | -15 | -23 | 0 | -7 | -107 | . | . | . | . | .
CC(=O)N=Cc1c(C)c(C#N)c(=O)n(C)c1O | 14 | 57* | -32 | 1 | 10 | -16 | -23 | -18 | -6 | -5 | -4
O=C(O)c1cccc(N/N=C(\N=Nc2ccccc2)c2ccccc2)c1 | 7 | 11 | 1 | . | -2 | 38 | . | . | . | . | .
CC(C)c1cc(C(=O)Nc2cccc(Cl)c2)no1 | 91* | 89* | 2 | 6 | 89* | 18 | 94* | 96* | 102* | 92* | 88*
